In ChEMBL document CHEMBL5653606 (J Pharmacol Exp Ther, 2011):
The source made the active and inactive calls. The calls are words filed in the database; no cut-off is given here.

Assays:
[1] = target: T1, Fatty-acid amide hydrolase 1 (Homo sapiens) (UniProt O00519); experiment: Inhibition of FAAH in human brain at 10 uM in presence of FP-rhodamine by competitive activity-based protein profiling method; format: tissue-based
T1 sequence (whole entry): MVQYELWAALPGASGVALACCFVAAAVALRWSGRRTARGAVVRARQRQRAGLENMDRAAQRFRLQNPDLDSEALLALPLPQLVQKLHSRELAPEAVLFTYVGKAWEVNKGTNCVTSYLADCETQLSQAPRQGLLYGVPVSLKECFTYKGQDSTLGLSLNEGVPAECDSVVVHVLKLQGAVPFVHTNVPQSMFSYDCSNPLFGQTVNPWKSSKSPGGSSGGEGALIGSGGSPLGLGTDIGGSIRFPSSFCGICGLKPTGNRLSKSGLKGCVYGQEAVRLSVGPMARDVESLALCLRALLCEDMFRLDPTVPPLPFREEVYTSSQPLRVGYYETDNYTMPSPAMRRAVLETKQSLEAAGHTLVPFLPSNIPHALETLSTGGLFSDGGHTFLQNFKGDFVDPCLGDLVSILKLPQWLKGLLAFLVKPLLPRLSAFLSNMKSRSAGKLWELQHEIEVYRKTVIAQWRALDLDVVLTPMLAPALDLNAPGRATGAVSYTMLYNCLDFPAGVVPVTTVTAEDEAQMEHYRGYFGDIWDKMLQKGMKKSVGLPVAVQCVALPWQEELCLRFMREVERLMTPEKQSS
Procedure, shortened: (§1)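 Competitive ABPP on human and mouse brain, liver and heart proteomes (membrane and soluble fractions), exposed to compound at 10 or 100 μM or to DMSO. Serine hydrolases were then labeled with FP-rhodamine. Gels were read by fluorescence scanning, and loss of band labeling (FAAH or other hydrolases by kDa) was judged.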

[2] = target: T2, Fatty-acid amide hydrolase 1 (Mus musculus) (UniProt O08914); experiment: Inhibition of FAAH in mouse brain at 100 uM in presence of FP-rhodamine by competitive activity-based protein profiling method; format: tissue-based; procedure, shortened: as §1
T2 sequence (whole entry): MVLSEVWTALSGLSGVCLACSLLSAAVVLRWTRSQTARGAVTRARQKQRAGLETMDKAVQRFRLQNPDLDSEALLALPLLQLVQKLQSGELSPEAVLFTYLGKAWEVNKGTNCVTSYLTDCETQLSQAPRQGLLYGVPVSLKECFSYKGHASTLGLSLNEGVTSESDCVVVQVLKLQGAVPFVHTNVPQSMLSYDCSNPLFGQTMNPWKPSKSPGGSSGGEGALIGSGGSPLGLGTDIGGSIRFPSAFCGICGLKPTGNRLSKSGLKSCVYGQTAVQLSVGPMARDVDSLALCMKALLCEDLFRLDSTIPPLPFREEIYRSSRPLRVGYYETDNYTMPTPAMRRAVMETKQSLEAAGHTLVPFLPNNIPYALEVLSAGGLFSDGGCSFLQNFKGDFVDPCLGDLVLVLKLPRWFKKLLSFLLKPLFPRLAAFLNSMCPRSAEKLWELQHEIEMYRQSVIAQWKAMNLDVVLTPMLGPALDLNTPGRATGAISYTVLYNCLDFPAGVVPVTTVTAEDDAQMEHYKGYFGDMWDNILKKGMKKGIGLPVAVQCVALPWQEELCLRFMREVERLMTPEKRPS

[3] = Ratio of drug concentration in rat brain to plasma at 1 mg/kg, po administered for 4 hrs by LC/MS analysis; format: ADME, organism-based; conditions: brain and plasma
Procedure, shortened: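 Male Sprague-Dawley rats received a single oral dose of 1 mg/kg. Plasma (ng/ml) and brain (ng/g tissue) drug levels were measured at 1, 2, 4, 8 and 24 h after dosing.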

inhibition [1]: Active
inhibition [2]: Active
Kp at 4 h [3]: 1.6
Structure (SMILES): O=C(Nc1cccnn1)N1CCC(=Cc2cccc(Oc3ccc(C(F)(F)F)cn3)c2)CC1
